From ChEMBL document CHEMBL1142652, “5-(2-aminoethyl)dibenzo[c,h][1,6]naphthyridin-6-ones: variation of n-alkyl substituents modulates sensitivity to efflux transporters associated with multidrug resistance” (J Med Chem, 2005) come the findings set out here.

Molecules are shown by their SMILES.

The test system of test [1] is KB 3-1. Nature of the test: Inhibitory concentration against KBH5.0 cells overexpress BCRP. Type of test: functional, cell-based. To be noted: Homo sapiens, KBH5.0 cell. The gist of the method:
(§1)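 MTT microtiter tetrazolium assay. Cells exposed continuously for 4 days to varying drug concentrations, MTT read at the end of day 4. An untreated control ran in each assay. IC50 taken; each assay done at least twice in six replicate wells. Sources: RPMI 8402 human lymphoblasts and CPT-resistant CPT-K5; P388 mouse leukemia and CPT-resistant TOP1-deficient P388/CPT45; KB3-1 with KBV-1 (MDR1) and KBH5.0 (BCRP, selected stepwise against Hoechst 33342).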

A short description of test [2]: Inhibitory concentration against KB/V-1 cells overexpress MDR1. Type of test: functional, cell-based. Conditions: Homo sapiens. The gist of the method: as §1
Test [3] addresses T1, DNA topoisomerase 1 (Homo sapiens) (UniProt P11387).
T1 sequence (whole entry): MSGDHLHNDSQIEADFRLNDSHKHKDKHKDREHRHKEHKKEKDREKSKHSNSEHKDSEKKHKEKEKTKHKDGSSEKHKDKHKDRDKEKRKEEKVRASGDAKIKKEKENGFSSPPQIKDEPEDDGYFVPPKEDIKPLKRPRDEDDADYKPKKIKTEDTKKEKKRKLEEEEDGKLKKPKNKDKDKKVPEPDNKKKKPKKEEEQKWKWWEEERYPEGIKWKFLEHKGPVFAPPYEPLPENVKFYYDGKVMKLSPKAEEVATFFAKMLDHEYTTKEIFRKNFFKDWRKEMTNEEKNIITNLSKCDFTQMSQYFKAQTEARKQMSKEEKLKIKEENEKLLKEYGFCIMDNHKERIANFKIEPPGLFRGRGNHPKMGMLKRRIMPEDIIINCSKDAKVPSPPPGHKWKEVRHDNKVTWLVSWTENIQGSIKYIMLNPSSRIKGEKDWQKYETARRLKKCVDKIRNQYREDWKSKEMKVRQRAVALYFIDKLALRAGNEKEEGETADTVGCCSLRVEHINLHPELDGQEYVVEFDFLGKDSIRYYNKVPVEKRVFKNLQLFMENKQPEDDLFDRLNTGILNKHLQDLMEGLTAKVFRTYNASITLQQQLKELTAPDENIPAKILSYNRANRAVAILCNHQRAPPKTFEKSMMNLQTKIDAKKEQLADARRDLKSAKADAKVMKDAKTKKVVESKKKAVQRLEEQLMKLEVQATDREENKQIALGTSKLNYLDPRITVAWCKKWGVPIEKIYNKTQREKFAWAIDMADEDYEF
Nature of the test: Relative topoisomerase I-mediated plasmid DNA cleavage compared to topotecan. Type of test: functional. An outline of the steps:
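Recombinant human topoisomerase I (T7-expressed in E. coli as a fusion protein). End-labeled plasmid YepG, CsCl-purified, incubated with drug and enzyme 30 min at 37 °C. Gel autoradiograms, typically 24 h exposure. Value is REC: concentration relative to topotecan (set at 1.0) that gives the same cleavage.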

For test [4], the system named is RPMI 8402. Nature of the test: Inhibitory concentration against lymphoblast RPMI 8402 cell line was determined. Type of test: functional, cell-based. Conditions: Homo sapiens. An outline of the steps: as §1
Test [5] in a line: Inhibitory concentration against camptothecin-resistant variant of P388 cell line was determined. Type of test: functional, cell-based, Mus musculus. An outline of the steps: as §1
Test [6] relates to KB 3-1. Nature of the test: Inhibitory concentration against KB3-1 cell line was determined. Type of test: functional, cell-based. To be noted: Homo sapiens. An outline of the steps:
as §1

For another test, the system named is P388. Put plainly: Inhibitory concentration against P388 cell line in mouse leukemia was determine. The class given is functional, cell-based. The gist of the method: as §1
For test [7], the system named is RPMI 8402. Nature of the test: Cytotoxicity against camptothecin-resistant RPMI 8402. Type of test: functional, cell-based. Conditions: Homo sapiens. The gist of the method:
as §1

Usually IC50 stands for the concentration that inhibits the measured activity by half. High values mean lower potency, low ones higher potency. As to `COc1cc2c(=O)n(CCN(C(C)C)C(C)C)c3c4cc5c(cc4ncc3c2cc1OC)OCO5`, the IC50 is 0.04 µM with KB 3-1 [1]; 0.04 µM in test [2]; 0.008 µM in the test with RPMI 8402 [4]; 0.2 µM in test [5]; 0.005 µM with KB 3-1 [6]; 0.006 µM with P388. The molecule further came in with an IC50 in the test with RPMI 8402 [7] of 0.6 µM. For the same molecule, the Activity in test [3] was 4.7.
